In ChEMBL document CHEMBL4028901, “Novel Antitubercular 6-Dialkylaminopyrimidine Carboxamides from Phenotypic Whole-Cell High Throughput Screening of a SoftFocus Library: Structure-Activity Relationship and Target Identification Studies” (J Med Chem, 2017):
In brackets after ≈: the same amount, converted by molar mass.

Tested on: Mycobacterium tuberculosis
Assay: Antibacterial activity against Mycobacterium bovis BCG grown in 7H9 medium after 6 days by resazurin-based fluorescent method
Format: functional
Details: variant bovis BCG, 144 h
Summary of the method: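 M. bovis BCG at 10⁵ CFU/ml in 7H9 with 0.025% tyloxapol and 2% glucose. Compounds tested as 10 two-fold dilutions from 50 μM. Incubated 6 days at 37 °C, then resazurin added for a further 48 h. Endpoint fluorescence read at excitation 530 nm, emission 590 nm.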

CN1CCN(c2ccc(NC(=O)c3cc(N(CCCN)Cc4ccccc4)ncn3)cc2)CC1
MIC: 18.6 µM (≈ 8.55 µg/mL)
